In ChEMBL document CHEMBL1145462, “In vivo pharmacodynamic activity of the glycopeptide dalbavancin” (Antimicrob Agents Chemother, 2007):
Values after ≈ are worked out from the molar mass of the structure shown.

Legend:
Staphylococcus aureus [1] = assay: AUC/MBC ratio of Staphylococcus aureus ATCC 25923 infected neutropenic mouse thigh infection model at 51.2 mg/kg, ip administered every 24 hrs by 1-log killing experiment; type: functional; settings: route intraperitoneal
Streptococcus pneumoniae [2] = assay: AUC/MIC ratio of Streptococcus pneumoniae 1325 infected neutropenic mouse thigh infection model at 1.16 mg/kg, ip administered every 72 hrs by 2-log killing experiment; type: functional; settings: route intraperitoneal
Streptococcus pneumoniae [3] = assay: AUC/MIC ratio of Streptococcus pneumoniae ATCC 10813 infected neutropenic mouse thigh infection model at 1.34 mg/kg, ip administered every 24 hrs by static effect experiment; type: functional; settings: route intraperitoneal
Staphylococcus aureus [4] = assay: AUC/MBC ratio of Staphylococcus aureus 33591 infected neutropenic mouse thigh infection model at 74 mg/kg, ip administered every 72 hrs by static effect experiment; type: functional; settings: route intraperitoneal
Staphylococcus aureus [5] = assay: AUC/MIC ratio of Staphylococcus aureus 31005 infected neutropenic mouse thigh infection model at 49.3 mg/kg, ip administered every 24 hrs by static effect experiment; type: functional; settings: route intraperitoneal
Staphylococcus aureus [6] = assay: AUC/MIC ratio of Staphylococcus aureus 33591 infected neutropenic mouse thigh infection model at 114 mg/kg, ip administered every 72 hrs by 2-log killing experiment; type: functional; settings: route intraperitoneal
Streptococcus pneumoniae [7] = assay: Bactericidal activity against penicillin-susceptible Streptococcus pneumoniae ATCC 10813 infected neutropenic Swiss ICR mouse thigh infection model assessed as drug level causing 2-log reduction of bacterial count at 0.71 mg/kg, ip dosed every 72 hrs; type: functional; settings: route intraperitoneal
Summary of the method: (§1)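 Neutropenic mice (cyclophosphamide ip 150 mg/kg day −4, 100 mg/kg day −1, then every 48 h) received 0.1 ml log-phase inoculum per thigh under halothane. Intraperitoneal dalbavancin started 2 h later and was given for 6 days at q12h, q24h, q36h or q72h, two mice per regimen. Thigh CFU were counted at 144 h. Endpoint doses relative to start-of-therapy counts came from Hill-model nonlinear regression and are expressed per 24 h.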

Streptococcus pneumoniae [8] = assay: Bactericidal activity against penicillin-susceptible Streptococcus pneumoniae ATCC 10813 infected neutropenic Swiss ICR mouse thigh infection model assessed as drug level causing 1-log reduction of bacterial count at 2.3 mg/kg, ip dosed every 12 hrs; type: functional; settings: route intraperitoneal; summary of the method: as §1
Streptococcus pneumoniae [9] = assay: Bactericidal activity in Streptococcus pneumoniae ATCC 10813 infected non-neutropenic mouse thigh infection model assessed as drug level causing 1-log reduction of bacterial count at 2.03 mg/kg/6days; type: functional
[10] = AUC in bacterial pathogen-infected neutropenic Swiss ICR mouse thigh infection model at 5 mg/kg, ip; type: ADME, organism-based; set-up: dose 5 mg/kg, route intraperitoneal; settings: in vivo
Summary of the method: (§2)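 Thigh-infected neutropenic mice received single intraperitoneal doses (2.5, 5, 10, 20, 40, 80 mg/kg; 0.2 ml/dose). Blood was drawn by retroorbital aspiration from groups of three mice at 0.5, 1, 2, 4, 6, 24, 48, 72 and 96 h. Plasma levels were measured by microbiologic assay with Bacillus subtilis (detection limit 0.10 mg/liter). Noncompartmental analysis was used: half-life by linear least-squares regression, AUC by trapezoidal rule.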

Staphylococcus aureus [11] = assay: Antibacterial activity against Staphylococcus aureus 307109 by microdilution method; type: functional
Summary of the method: (§3)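 MIC and MBC were determined by CLSI broth microdilution, in duplicate on at least two occasions. Staphylococci were grown in Mueller-Hinton broth and agar; pneumococci were plated on sheep blood agar.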

Streptococcus pneumoniae [12] = assay: AUC/MIC ratio of Streptococcus pneumoniae 1325 infected neutropenic mouse thigh infection model at 1.46 mg/kg, ip administered every 24 hrs by static effect experiment; type: functional; settings: route intraperitoneal
Staphylococcus aureus [13] = assay: AUC/MIC ratio of Staphylococcus aureus ATCC 25923 infected neutropenic mouse thigh infection model at 214 mg/kg, ip administered every 72 hrs by 2-log killing experiment; type: functional; settings: route intraperitoneal
Staphylococcus aureus [14] = assay: AUC/MIC ratio of Staphylococcus aureus 33591 infected neutropenic mouse thigh infection model at 93 mg/kg, ip administered every 72 hrs by 1-log killing experiment; type: functional; settings: route intraperitoneal
Staphylococcus aureus [15] = assay: AUC/MBC ratio of methicillin-resistant Staphylococcus aureus infected neutropenic mouse thigh infection model at 45.3 mg/kg, ip administered every 24 hrs by 1-log killing experiment; type: functional; settings: route intraperitoneal
Staphylococcus aureus [16] = assay: AUC/MIC ratio of methicillin-resistant Staphylococcus aureus infected neutropenic mouse thigh infection model at 43 mg/kg, ip administered every 72 hrs by static effect experiment; type: functional; settings: route intraperitoneal
Streptococcus pneumoniae [17] = assay: AUC/MIC ratio of Streptococcus pneumoniae 1293 infected neutropenic mouse thigh infection model at 1.68 mg/kg, ip administered every 72 hrs by 2-log killing experiment; type: functional; settings: route intraperitoneal
[18] = Cmax in bacterial pathogen-infected neutropenic Swiss ICR mouse thigh infection model at 40 mg/kg, ip; type: ADME, organism-based; set-up: dose 40 mg/kg, route intraperitoneal; settings: in vivo; summary of the method: as §2
Staphylococcus aureus [19] = assay: AUC/MIC ratio of Staphylococcus aureus Smith infected neutropenic mouse thigh infection model at 95 mg/kg, ip administered every 72 hrs by 1-log killing experiment; type: functional; settings: route intraperitoneal
Staphylococcus aureus [20] = assay: Antibacterial activity against Staphylococcus aureus 31005 by microdilution method; type: functional; summary of the method: as §3
Streptococcus pneumoniae [21] = assay: Bactericidal activity against penicillin-susceptible Streptococcus pneumoniae ATCC 10813 infected neutropenic Swiss ICR mouse thigh infection model assessed as drug level causing 1-log reduction of bacterial count at 1.34 mg/kg, ip dosed every 24 hrs; type: functional; settings: route intraperitoneal
Streptococcus pneumoniae [22] = assay: AUC/MIC ratio of Streptococcus pneumoniae 1396 infected neutropenic mouse thigh infection model at 0.61 mg/kg, ip administered every 72 hrs by 1-log killing experiment; type: functional; settings: route intraperitoneal
Staphylococcus aureus [23] = assay: AUC/MIC ratio of Staphylococcus aureus 31005 infected neutropenic mouse thigh infection model at 94.6 mg/kg, ip administered every 72 hrs by 1-log killing experiment; type: functional; settings: route intraperitoneal
Staphylococcus aureus [24] = assay: AUC/MIC ratio of methicillin-resistant Staphylococcus aureus infected neutropenic mouse thigh infection model at 85 mg/kg, ip administered every 72 hrs by 2-log killing experiment; type: functional; settings: route intraperitoneal

Question: What does the source list for CN[C@H]1C(=O)N[C@@H]2Cc3ccc(cc3)Oc3cc4cc(c3O[C@@H]3O[C@H](C(=O)O)[C@@H](O)[C@H](O)[C@H]3NC(=O)CCCCCCCCC(C)C)Oc3ccc(cc3Cl)[C@@H](O)[C@@H]3NC(=O)[C@H](NC(=O)[C@@H]4NC(=O)[C@@H](NC2=O)c2cc(cc(O)c2Cl)Oc2cc1ccc2O)c1ccc(O)c(c1)-c1c(O[C@H]2O[C@H](CO)[C@@H](O)[C@H](O)[C@@H]2O)cc(O)cc1[C@@H](C(=O)NCCCN(C)C)NC3=O [DALBAVANCIN]?
Answer: Ratio (Staphylococcus aureus [1]): 60; RatioAUC/MIC (Streptococcus pneumoniae [2]): 17.6; RatioAUC/MIC (Streptococcus pneumoniae [3]): 7.5; Ratio (Staphylococcus aureus [4]): 59; RatioAUC/MIC (Staphylococcus aureus [5]): 483; RatioAUC/MIC (Staphylococcus aureus [6]): 195; Activity (Streptococcus pneumoniae [7]): 0.82; Activity (Streptococcus pneumoniae [8]): 2.8; Activity (Streptococcus pneumoniae [9]): 2.35; AUC [10]: 285 µg·h/mL; MBC (Staphylococcus aureus [11]): 0.12 µg/mL (≈ 0.0661 µM); MIC (Staphylococcus aureus [11]): 0.06 µg/mL (≈ 0.033 µM); RatioAUC/MIC (Streptococcus pneumoniae [12]): 29; RatioAUC/MIC (Staphylococcus aureus [13]): 367; RatioAUC/MIC (Staphylococcus aureus [14]): 160; Ratio (Staphylococcus aureus [15]): 109; RatioAUC/MIC (Staphylococcus aureus [16]): 147; RatioAUC/MIC (Streptococcus pneumoniae [17]): 23.8; Cmax [18]: 385 µg/mL; RatioAUC/MIC (Staphylococcus aureus [19]): 163; MBC (Staphylococcus aureus [20]): 0.12 µg/mL (≈ 0.0661 µM); MIC (Staphylococcus aureus [20]): 0.06 µg/mL (≈ 0.033 µM); Activity (Streptococcus pneumoniae [21]): 1.54; RatioAUC/MIC (Streptococcus pneumoniae [22]): 4.3; RatioAUC/MIC (Staphylococcus aureus [23]): 325; RatioAUC/MIC (Staphylococcus aureus [24]): 292
